Source: ChEMBL document CHEMBL1122650, “Synthesis and central nervous system properties of 2-[(alkoxycarbonyl)amino]-4(5)-phenyl-2-imidazolines” (J Med Chem, 1984)
One block for each compound: values may come before it. The source made the active and inactive calls. No cut-off for these calls is given here.

Columns and labels:
[1] = Lethal dose in mouse, in groups of ten; type: toxicity, organism-based; details: in vivo
[2] = HPLC capacity factor (k'); type: ADME
Mus musculus [3] = organism: Mus musculus; assay: Compound was evaluated for maximal electroshock antagonism (MES) against mice; type: functional
Procedure, shortened: (§1)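 Male HLa (ICR) BR mice, groups of eight to ten, dosed ip (aqueous solution) 15 min before transcorneal electroshock (50 mA, 0.2 s). End point: abolition of tonic hind-limb extension; quantal ED50 by Litchfield-Wilcoxon.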

Mus musculus [4] = organism: Mus musculus; assay: Mouse behavior activity was determined;S= Stimulant Weak.; type: functional, organism-based
[5] = biological target: Norepinephrine transporter (Rattus norvegicus, UniProt Q9WTR4); assay: (§2) Inhibition of the NE [3H]norepinephrine uptake by rat brain slices In vitro; type: tissue-based
Procedure, shortened: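 Rat cerebral cortex slices at 5 mg tissue/mL Krebs-Henseleit buffer, incubated at 37 °C; blanks incubated at 4 °C, controls without drug. After 20 min, incubation stopped by filtration and tissue radioactivity measured. IC50 taken from linear regression of uptake inhibition.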

Mus musculus [6] = assay: Reserpine hypothermia antagonism in mouse administered perorally with 5 mg/kg of reserpine 2 hour prior to test compound administration; type: functional; details: route oral
[7] = Compound was evaluated for lethal dose in mouse in groups of ten (values in parentheses indicates 95% confidence limits); type: toxicity, organism-based; details: in vivo
Mus musculus [8] = organism: Mus musculus; assay: Evaluated for antagonism of reserpine induced hypothermia; type: functional
Procedure, shortened: (§3)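 Male HLa (ICR) BR mice, 18-24 g, in groups of eight; reserpine 5 mg/kg ip given 2 h before oral test compound as aqueous solution. Rectal temperature taken hourly; 1-4-h hypothermia assessed by analysis of variance.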

Mus musculus [9] = organism: Mus musculus; assay: Compound was evaluated for maximal electroshock antagonism (MES) against mice (values in parentheses indicates 95% confidence limits); type: functional
Procedure, shortened: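 Male HLa (ICR) BR mice, groups of eight to ten, given compound ip as aqueous solution 15 min before transcorneal electroshock (50 mA, 0.2 s). End point was abolition of tonic hind-limb extension; quantal ED50 derived by Litchfield-Wilcoxon.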

Mus musculus [10] = organism: Mus musculus; assay: (§4) Inhibition of radioactive NE [3H]norepinephrine uptake into mouse heart; type: functional
Procedure, shortened: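 Mice received compound ip before iv [3H]NE. At 3 h after [3H]NE, hearts were removed, washed, weighed, dissolved in Protosol and counted as dpm per mg tissue. Dose-response curves derived by linear regression.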

Mus musculus [11] = organism: Mus musculus; assay: Mouse behavior activity was determined; ST = Stimulant(Weak); type: functional, organism-based
Procedure, shortened: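 Male Simonsen (ICR) fBR mice (18-24 g) given 3, 10, 30, 100, 300 or 1000 mg/kg ip as aqueous solution and observed for behaviour in groups of three.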

Mus musculus [12] = assay: Compound was evaluated in vivo for reserpine hypothermia after oral administration in mouse. Minimum active dose was reported, with the percent reversal at 10 mg/kg in parenthesis.; type: functional
Procedure, shortened: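 Male HLa (ICR) BR mice (18-24 g), groups of eight, dosed ip with 5 mg/kg reserpine 2 h before oral test compound given as aqueous solution. Rectal temperature measured hourly; 1-4-h thermia assessed by analysis of variance.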

Mus musculus [13] = assay: Compound was evaluated in vivo for reserpine hypothermia after oral administration in mouse. Minimum active dose was reported,; type: functional; procedure, shortened: as §3
Mus musculus [14] = assay: Compound was evaluated in vivo for reserpine hypothermia after oral administration in mouse Minimum active dose was reported; Inactive; type: functional, organism-based; procedure, shortened: as §3
Mus musculus [15] = organism: Mus musculus; assay: Mouse behavior activity was determined; Dwk= Depressant Weak.; type: functional, organism-based
Procedure, shortened: (§5)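 Male Simonsen (ICR) fBR mice, 18-24 g, groups of three, given 3, 10, 30, 100, 300 or 1000 mg/kg ip as aqueous solution and observed for behavioral profile; deaths followed up to 7 days.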

Mus musculus [16] = organism: Mus musculus; assay: Compound was evaluated for antagonism of reserpine induced hypothermia; Inactive.; type: functional, organism-based; procedure, shortened: as §3
Mus musculus [17] = organism: Mus musculus; assay: Compound was evaluated for maximal electroshock antagonism (MES) against mice; Inactive; type: functional, organism-based; procedure, shortened: as §1
Rattus norvegicus [18] = organism: Rattus norvegicus; assay: Inhibition of the 5-HT [14C]5-HT uptake by rat brain slices In vitro; type: functional
Procedure, shortened: (§6)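 Rat cerebral cortex slices, 5 mg tissue per mL Krebs-Henseleit buffer, incubated at 37 °C with [3H]NE or [14C]5-HT; blanks at 4 °C, undosed controls. Stopped after 20 min by filtration; slice radioactivity counted; IC50 from linear regression of uptake inhibition.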

Rattus norvegicus [19] = organism: Rattus norvegicus; assay: as §2; type: functional
Mus musculus [20] = organism: Mus musculus; assay: as §4; type: functional; remark: listed apart in the source
Procedure, shortened: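 Mice dosed ip (aqueous solution) before iv [3H]NE; hearts removed 3 h after label, washed, weighed, dissolved in Protosol and counted as dpm per mg tissue. Dose-response from linear regression.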

Mus musculus [21] = organism: Mus musculus; assay: Righting ability was determined in mice before rapid rolling (unaroused);; type: functional
Procedure, shortened: (§7)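 Male Simonsen (ICR) fBR mice, 18-24 g, groups of ten, dosed with aqueous compound. Righting ability checked before (unaroused) and after (aroused) rapid rolling in the hand; ED50 by Litchfield-Wilcoxon method.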

Mus musculus [22] = organism: Mus musculus; assay: Righting ability was determined in mice after rapid rolling (aroused); type: functional; procedure, shortened: as §7
Mus musculus [23] = organism: Mus musculus; assay: Mouse behavior activity was determined; D=-Depressant.; type: functional, organism-based; procedure, shortened: as §5
Rattus norvegicus [24] = organism: Rattus norvegicus; assay: Inhibition of the NE [3H]Norepinephrine uptake by rat brain slices In vitro; type: functional
Rattus norvegicus [25] = organism: Rattus norvegicus; assay: Inhibition of the 5-HT [14C]5-HT) uptake by rat brain slices In vitro; type: functional; procedure, shortened: as §6

Norepinephrine transporter, sequence (Q9WTR4 whole entry): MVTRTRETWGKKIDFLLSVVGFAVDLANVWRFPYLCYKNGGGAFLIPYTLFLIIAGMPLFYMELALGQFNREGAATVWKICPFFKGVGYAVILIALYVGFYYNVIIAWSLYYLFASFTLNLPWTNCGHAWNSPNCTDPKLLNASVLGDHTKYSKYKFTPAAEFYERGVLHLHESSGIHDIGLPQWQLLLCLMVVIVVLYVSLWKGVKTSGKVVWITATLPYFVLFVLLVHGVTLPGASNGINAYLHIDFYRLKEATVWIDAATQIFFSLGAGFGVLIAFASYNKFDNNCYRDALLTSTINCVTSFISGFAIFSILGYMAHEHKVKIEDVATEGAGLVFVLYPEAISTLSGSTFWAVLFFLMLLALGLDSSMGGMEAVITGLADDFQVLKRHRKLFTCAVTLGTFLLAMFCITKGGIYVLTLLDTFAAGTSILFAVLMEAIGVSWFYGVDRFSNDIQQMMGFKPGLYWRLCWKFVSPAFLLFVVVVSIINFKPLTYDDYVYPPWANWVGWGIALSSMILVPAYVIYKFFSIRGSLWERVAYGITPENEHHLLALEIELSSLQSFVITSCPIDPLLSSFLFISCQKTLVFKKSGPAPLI

SMILES: COC(=O)NC1=NC(c2ccc(Cl)cc2)CN1 (stereo not given)
- LD50 [1]: 500 mg/kg
- Log k' [2]: 0.31
- ED50 (Mus musculus [3]): ~200 mg/kg
- Mouse behavior activity (Mus musculus [4]): Stimulant weak

SMILES: CN(C)CCC=C1c2ccccc2CCc2ccccc21 [AMITRIPTYLINE]
- IC50 [5]: 2.5 µM
- Reserpine hypothermia (Mus musculus [6]): 0.15 mg/kg
- LD50 [7]: 70 mg/kg
- HYPO (Mus musculus [8]): <0.5 mg/kg
- ED50 (Mus musculus [9]): 14 mg/kg
- ED50 (Mus musculus [10]): 4.4 mg/kg
- Mouse behavior activity (Mus musculus [11]): Partial stimulant
- ED50 (Mus musculus [12]): 8 mg/kg

- Log k' [2]: 0.91
SMILES: COC(=O)NC1=NC(c2cccc(Cl)c2Cl)CN1C (stereo not given)
- ED50 (Mus musculus [13]): 23 mg/kg
- ED50 (Mus musculus [3]): 30 mg/kg

SMILES: CCCCCCOC(=O)NC1=NC(c2ccc(Cl)cc2)CN1 (stereo not given)
- LD50 [1]: 200 mg/kg
- ED50 (Mus musculus [14]): inactive
- Log k' [2]: 2.18
- Mouse behavior activity (Mus musculus [15]): Depressant - weak
- HYPO (Mus musculus [16]): inactive
- ED50 (Mus musculus [17]): inactive

- IC50 (Rattus norvegicus [18]): 30 µM
- IC50 (Rattus norvegicus [19]): 0.5 µM
SMILES: CN1CC(c2ccccc2Cl)N=C1N (stereo not given)
- Reserpine hypothermia (Mus musculus [6]): 0.15 mg/kg
- HYPO (Mus musculus [8]): <0.5 mg/kg
- ED50 (Mus musculus [20]): 18.3 mg/kg

SMILES: COC(=O)NC1=NC(c2ccccc2C)CN1 (stereo not given)
- LD50 [1]: 300 mg/kg
- Loss of righting reflex (Mus musculus [21]): 144 mg/kg
- HYPO (Mus musculus [8]): >20 mg/kg
- Log k' [2]: 0.16
- ED50 (Mus musculus [3]): 55 mg/kg
- Loss of righting reflex (Mus musculus [22]): 172 mg/kg
- Mouse behavior activity (Mus musculus [23]): Depressant

SMILES: NC1=NC(c2c(Cl)cccc2Cl)CN1 (stereo not given)
- LD50 [1]: 70 mg/kg
- IC50 (Rattus norvegicus [24]): 0.1 µM
- IC50 (Rattus norvegicus [25]): 7.8 µM
- Reserpine hypothermia (Mus musculus [6]): 0.15 mg/kg
- HYPO (Mus musculus [8]): <0.5 mg/kg
- ED50 (Mus musculus [20]): 6.5 mg/kg
- ED50 (Mus musculus [17]): inactive
